Like-named read-outs stand apart in the source and are kept apart here.
Tests used:
[1] = system: Hepatocellular carcinoma (HePG2); assay: In vitro antitumor MTT assay, HePG2; type: cell-based, human
[2] = system: Human prostate cancer (PC3); assay: In vitro antitumor MTT assay, PC3; type: cell-based; conditions: read-out: In vitro cytotoxicity IC50 PC3
[3] = system: Epitheliod Carcinoma Cervix cancer (Hela); assay: In vitro antitumor MTT assay, Hela; conditions: read-out: In vitro cytotoxicity IC50 Hela
[4] = system: Mammary gland Breast cancer (MCF-7); assay: In vitro antitumor MTT assay, MCF-7
MCF-7 cells [5] = assay: Cell cycle arrest analysis; type: cell-based, human
MCF-7 cells [6] = assay: Detection of apoptosis; type: cell-based, human; conditions: MCF-7, 24 h
[7] = system: HePG2, MCF-7, Hela and PC3 cell lines; assay: In vitro antitumor MTT assay, range over the four cell lines; type: cell-based; conditions: Homo sapiens, read-out: IC50 range towards the four cell lines
[8] = system: Human lung fibroblast (WI38) cell line; assay: In vitro cytotoxicity against human normal cells; type: cell-based; conditions: WI-38, read-out: IC50 against WI38 normal cells
[9] = system: Staphylococcus aureus ATCC 29213; assay: Minimal inhibitory concentration, S. aureus; type: cell-based; conditions: broth dilution, 37 °C 18 h
Bacillus cereus UW85 = assay: Minimal inhibitory concentration, B. cereus; type: cell-based; conditions: broth dilution, 37 °C 18 h
[10] = system: Pseudomonas aeruginosa PAO1; assay: Minimal inhibitory concentration, P. aeruginosa; type: cell-based; conditions: broth dilution, 37 °C 18 h
Summary of the method: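 Broth microdilution with serial 1:1 dilutions of test compound in Mueller Hinton broth. Wells are inoculated with bacterial suspension at 5 × 10^6 CFU/ml, and ampicillin/clavulanic acid serves as the positive control. Plates incubate at 37 °C for 18 h. MIC is the lowest concentration with no visible growth.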

Candida albicans CS351 = assay: Minimal inhibitory concentration, C. albicans; type: cell-based; conditions: broth dilution, 37 °C 18 h
[11] = read-out: In vitro cytotoxicity IC50 HePG2, MTT, Mean ± SD, n = 3
[12] = read-out: In vitro cytotoxicity IC50 MCF-7, MTT, Mean ± SD, n = 3
[13] = Homo sapiens, HepG2, read-out: In vitro cytotoxicity IC50 HePG2
[14] = Homo sapiens, MCF7, read-out: In vitro cytotoxicity IC50 MCF-7

(E)-2-(2-(1-(benzofuran-2-yl)ethylidene)hydrazineyl)-4-(benzofuran-5-yl)thiazole [Compound 10]
IC50 [1, 11]: 21.2 ± 1.8 µM | IC50 ([2]; MTT, Mean ± SD, n = 3): 34.2 ± 2.6 µM | IC50 ([3]; MTT, Mean ± SD, n = 3): 24.1 ± 2.1 µM | IC50 [4, 12]: 25.6 ± 2.2 µM

CCOC(=O)Cc1csc(N/N=C(\C)c2cc3ccccc3o2)n1 [Compound 9, Ethyl (E)-2-(2-(2-(1-(benzofuran-2-yl)ethylidene)hydrazineyl)thiazol-4-yl)acetate]
Cell cycle comment (MCF-7 cells [5]): pre-G1 apoptosis and cell growth arrest at G2/M | late apoptotic induction compared to control cells (MCF-7 cells [6]): 54 fold | late apoptotic induction (MCF-7 cells [6]; control 0.15%): 8.1% | IC50 [7]: 6.55 to 13.1 µM

C/C(=N\Nc1nc(-c2ccccc2)cs1)c1cc2ccccc2o1 [Compound 8, (E)-2-(2-(1-(benzofuran-2-yl)ethylidene)hydrazinyl)-4-(4-phenyl)thiazole]
Cell cycle comment (MCF-7 cells [5]): pre-G1 apoptosis and cell growth arrest at G2/M | late apoptotic induction compared to control cells (MCF-7 cells [6]): 98 fold | IC50 [7]: 8.49 to 16.7 µM

COc1ccc(/N=N/C(C=O)=C(/O)c2cc3ccccc3o2)cc1 [Compound 13, (E)-3-(benzofuran-2-yl)-3-hydroxy-2-((E)-(4-methoxyphenyl)diazenyl)acrylaldehyde]
IC50 [8]: 83.5 µM

C/C(=N\N=C\c1ccc([N+](=O)[O-])cc1)c1cc2ccccc2o1 [Compound 22, (E)-1-(1-(benzofuran-2-yl)ethylidene)-2-((E)-4-nitrobenzylidene) hydrazine]
IC50 [1, 13]: 77.4 ± 3.9 µM | IC50 ([2]; Homo sapiens): > 100 µM | IC50 ([3]; Homo sapiens, HeLa): > 100 µM | IC50 [4, 14]: 88.5 ± 4.6 µM

(E)-3-(benzofuran-2-yl)-3-hydroxy-2-((E)-(2-methylphenyl) diazenyl)acrylaldehyde [Compound 17]
IC50 [1, 11]: 72.4 ± 3.5 µM | IC50 ([2]; MTT, Mean ± SD, n = 3): 77.6 ± 4.3 µM | Minimal inhibitory concentration S. aureus [9]: 8 µg/mL | Minimal inhibitory concentration B. cereus (Bacillus cereus UW85): 256 µg/mL | Minimal inhibitory concentration P. aeruginosa [10]: 512 µg/mL | Minimal inhibitory concentration C. albicans (Candida albicans CS351): 512 µg/mL | IC50 ([3]; MTT, Mean ± SD, n = 3): 75 ± 4.2 µM | IC50 [4, 12]: 83.6 ± 4.3 µM

(E)-3-(benzofuran-2-yl)-3-hydroxy-2-((E)-(3-methylphenyl) diazenyl)acrylaldehyde [Compound 16]
IC50 [1, 11]: 52.3 ± 3.1 µM | IC50 ([2]; MTT, Mean ± SD, n = 3): 63.3 ± 3.9 µM | Minimal inhibitory concentration S. aureus [9]: 64 µg/mL | Minimal inhibitory concentration B. cereus (Bacillus cereus UW85): 128 µg/mL | IC50 ([3]; MTT, Mean ± SD, n = 3): 69.4 ± 4 µM | IC50 [4, 12]: 66.2 ± 3.9 µM

COc1cccc2c1C(=O)c1c(O)c3c(c(O)c1C2=O)C[C@@](O)(C(=O)CO)C[C@@H]3O[C@H]1C[C@H](N)[C@H](O)[C@H](C)O1 [DOX, doxorubicin, reference compound]
IC50 [7]: 4.17 to 8.87 µM

C/C(=N\N=C\c1cccc(Cl)c1)c1cc2ccccc2o1 [Compound 23, (E)-1-(1-(benzofuran-2-yl)ethylidene)-2-((E)-3-chlorobenzylidene)hydrazine]
IC50 [1, 13]: 86.5 ± 4.3 µM | IC50 ([2]; Homo sapiens): 91.8 ± 4.9 µM | IC50 ([3]; Homo sapiens, HeLa): > 100 µM | IC50 [4, 14]: > 100 µM

C/C(=N\Nc1nc(C)cs1)c1cc2ccccc2o1 [Compound 11, (E)-2-(2-(1-(benzofuran-2-yl)ethylidene)hydrazineyl)-4-methylthiazole]
IC50 [7]: 4 to 8.99 µM

— article PMC7902087 (Bioorganic & medicinal chemistry, 2020)
